Assay results taken from ChEMBL document CHEMBL4627320, “Discovery of CRBN E3 Ligase Modulator CC-92480 for the Treatment of Relapsed and Refractory Multiple Myeloma” (J Med Chem, 2020).
≈ marks a conversion by molar mass, not a printed value. Calls of active or inactive are those of the source. The calls are words filed in the database; no cut-off is given here.

Key:
[1] = molecular target: Protein cereblon/DNA damage-binding protein 1 (Homo sapiens, UniProt Q96SW2); test: Displacement of Cy5-conjugated CELMoD from N-terminal 6-His tagged CRBN (1 to 442 residues) (unknown origin)/DDB1 (1 to 1140 residues) (unknown origin) incubated for 10 mins by FRET assay; type: protein assay
[2] = Metabolic stability in rat liver S9 fraction assessed as parent compound remaining after 60 mins; type: ADME, subcellular; settings: read-out: Stability
Summary of the method: (§1)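 Compound incubated with human or rat liver S9 fraction; percent parent remaining at 60 min.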

[3] = Antitumor activity against human NCI-H929-1051 cells xenografted in CB17 SCID mouse assessed as reduction in tumor volume at 10 mg/kg, po qd for 21 days measured post last dose by caliper method relative to control; type: functional; set-up: scale not given: the % may be the effect or the level left
Summary of the method: (§2)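 Female CB17 SCID mice, 6-8 weeks old, were inoculated subcutaneously with 10×10⁶ NCI-H929-1051 cells, which had been expanded in 10 μM lenalidomide. At about 150 mm³ the mice were randomized (n=8-10/group) and dosed orally once daily for 21 days, with a vehicle control group. Tumors were measured by caliper twice weekly and volume was taken as width²×length/2. Final volumes were taken after the last dose. Data are mean ± SEM.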

[4] = organism: Homo sapiens; test: Induction of apoptosis in lenalidomide-resistant human H929-R10-1 cells assessed as p27 stabilization at 1 to 100 nM after 72 hrs by Western blot analysis; type: functional
Summary of the method: (§3)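 H929 R10-1 cells treated with DMSO or compound (1–100 nM) for 72 h, washed in PBS, lysed in NP-40/Tris pH 8 buffer with protease and phosphatase inhibitors; clarified lysates immunoblotted for p27, cleaved caspase-1, -3, -7 and cleaved PARP, with β-tubulin, using fluorescent secondary antibodies.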

[5] = organism: Homo sapiens; test: Induction of apoptosis in lenalidomide-resistant human H929-R10-1 cells assessed as increase in cleaved PARP level after 72 hrs by Western blot analysis; type: functional; summary of the method: as §3
[6] = organism: Homo sapiens; test: Induction of apoptosis in lenalidomide-resistant human H929-R10-1 cells assessed as increase in cleaved caspase7 level at 1 to 100 nM after 72 hrs by Western blot analysis; type: functional; summary of the method: as §3
[7] = Clearance in Sprague-Dawley rat at 2 mg/kg, iv; type: ADME, organism-based; settings: in vivo
[8] = Oral bioavailability in Sprague-Dawley rat at 10 mg/kg; type: ADME, organism-based; settings: in vivo
Summary of the method: (§4)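 Sprague-Dawley rats given 10 mg/kg orally as a suspension in 0.5% CMC / 0.25% Tween-80 / water; plasma exposure followed.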

[9] = Efflux ratio of permeability across apical to basolateral side in human Caco2 cells; type: ADME, cell-based; settings: Caco-2
[10] = organism: Homo sapiens; test: Induction of apoptosis in lenalidomide-resistant human H929-R10-1 cells assessed as increase in cleaved caspase3 level at 1 to 100 nM after 72 hrs by Western blot analysis; type: functional; summary of the method: as §3
[11] = AUC (0 to infinity) in monkey at 3 mg/kg, po; type: ADME, organism-based, Macaca mulatta; set-up: dose 3 mg/kg, route oral, time infinity; settings: rhesus monkey, in vivo
[12] = Cmax in monkey at 3 mg/kg, po; type: ADME, organism-based, Macaca mulatta; set-up: dose 3 mg/kg, route oral; settings: rhesus monkey, in vivo
[13] = Antitumor activity against human NCI-H929-1051 cells xenografted in CB17 SCID mouse assessed as reduction in tumor volume at 3 mg/kg, po qd for 21 days measured post last dose by caliper method relative to control; type: functional; set-up: scale not given: the % may be the effect or the level left; summary of the method: as §2
[14] = Solubility of the compound at pH 5; type: physicochemical; settings: buffer
[15] = organism: Homo sapiens; test: Induction of apoptosis in lenalidomide-resistant human H929-R10-1 cells assessed as increase in cleaved caspase1 level at 1 to 100 nM after 72 hrs by Western blot analysis; type: functional; summary of the method: as §3
[16] = Tmax in Sprague-Dawley rat at 10 mg/kg, po; type: ADME, organism-based; settings: in vivo; summary of the method: as §4
[17] = organism: Homo sapiens; test: Induction of apoptosis in lenalidomide-resistant human H929-R10-1 cells assessed as caspase3 induction at 1 nM measured over 150 hrs by live cell imaging analysis; type: functional
Summary of the method: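 Lenalidomide-refractory H929 R10-1 cells treated at 1 nM to 1 μM; caspase-3 induction quantified by live cell imaging over 150 h.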

[18] = AUC (0 to infinity) in Sprague-Dawley rat at 10 mg/kg, po; type: ADME, organism-based; set-up: dose 10 mg/kg, route oral, time infinity; settings: in vivo; summary of the method: as §4
[19] = Cmax in Sprague-Dawley rat at 10 mg/kg, po; type: ADME, organism-based; set-up: dose 10 mg/kg, route oral; settings: in vivo; summary of the method: as §4
[20] = Metabolic stability in human liver S9 fraction assessed as parent compound remaining after 60 mins; type: ADME, subcellular; settings: read-out: Stability; summary of the method: as §1
[21] = Antitumor activity against human NCI-H929-1051 cells xenografted in CB17 SCID mouse assessed as reduction in tumor volume at 1 mg/kg, po qd for 21 days measured post last dose by caliper method relative to control; type: functional; set-up: scale not given: the % may be the effect or the level left; summary of the method: as §2
[22] = Drug metabolism in assay cell medium assessed as compound racemization measured within 24 hrs; type: physicochemical
Summary of the method: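 Compound held in the same cell medium used for the H929 R10-1 antiproliferation assay; enantiomer levels followed by chiral monitoring over 24 h.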

[23] = Drug metabolism in monkey assessed as compound racemization at 3 mg/kg, po relative to compound AUC; type: ADME, organism-based, Macaca mulatta; settings: rhesus monkey, in vivo

N#Cc1ccc(N2CCN(Cc3ccc(COc4cccc5c4CN([C@H]4CCC(=O)NC4=O)C5=O)cc3)CC2)c(F)c1 [MEZIGDOMIDE]
IC50 [1]: 30 nM | remaining at 1 h [2]: 100% | Activity [3]: 85.7% | Activity [4]: Active | Activity [5]: Active | Activity [6]: Active | clearance [7]: 6.8 mL/min/kg | bioavailability [8]: 38% | efflux ratio [9]: 1 | Activity [10]: Active | AUC(0-inf) [11]: 1.1 µM·h | Cmax [12]: 220 nM | Activity [13]: 83.8% | solubility [14]: 90 µg/mL (≈ 159 µM) | Activity [15]: Active | Tmax [16]: 48 min | Activity [17]: Active | AUC(0-inf) [18]: 16.4 µM·h | Cmax [19]: 3200 nM | remaining at 1 h [20]: 99% | Activity [21]: 75.3% | Drug metabolism [22]: Metabolite_Detected

N#Cc1ccc(N2CCN(Cc3ccc(COc4cccc5c4CN([C@@H]4CCC(=O)NC4=O)C5=O)cc3)CC2)c(F)c1
IC50 [1]: 4510 nM | Drug metabolism [23]: < 9% | AUC(0-inf) [11]: 0.1 µM·h | Cmax [12]: 16 nM | AUC(0-inf) [18]: 0.5 µM·h | Cmax [19]: 60 nM | Drug metabolism [22]: Metabolite_Detected
